Screens as filed in PubChem.
CR mimetic SO = yeast age-related superoxide inhibition as caloric restriction mimetic | AID 2690 | S. cerevisiae aged cells, superoxide DHE fluorescence; stronger effect = lower value | superoxide response (% of plate mean), % at 10 µM | 330,000 tested, 0.18% active;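 active = superoxide response under a set limit, about three screen SD below normal, cut at about 65% in these data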;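 note: yeast aged for seven days with compound at 30 °C before DHE staining; 100% = average MFI of all compound-treated wells on the plate with controls excluded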
TRPC4 agonist = opens the mouse TRPC4 cation channel; AID 2237; HEK293 TRPC4beta/mu-opioid, Fluo4 calcium fluorescence; stronger effect = higher value; B-score at 10 µM; 310,000 tested, 0.49% active; Q9QUQ5;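 active = B-score above 5 SD of library B-scores, and initial fluorescence ratio not above library mean plus 5 SD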;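 note: positive B-score marks a calcium rise read as TRPC4 activation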
Target sequence (Q9QUQ5 whole entry, looked up): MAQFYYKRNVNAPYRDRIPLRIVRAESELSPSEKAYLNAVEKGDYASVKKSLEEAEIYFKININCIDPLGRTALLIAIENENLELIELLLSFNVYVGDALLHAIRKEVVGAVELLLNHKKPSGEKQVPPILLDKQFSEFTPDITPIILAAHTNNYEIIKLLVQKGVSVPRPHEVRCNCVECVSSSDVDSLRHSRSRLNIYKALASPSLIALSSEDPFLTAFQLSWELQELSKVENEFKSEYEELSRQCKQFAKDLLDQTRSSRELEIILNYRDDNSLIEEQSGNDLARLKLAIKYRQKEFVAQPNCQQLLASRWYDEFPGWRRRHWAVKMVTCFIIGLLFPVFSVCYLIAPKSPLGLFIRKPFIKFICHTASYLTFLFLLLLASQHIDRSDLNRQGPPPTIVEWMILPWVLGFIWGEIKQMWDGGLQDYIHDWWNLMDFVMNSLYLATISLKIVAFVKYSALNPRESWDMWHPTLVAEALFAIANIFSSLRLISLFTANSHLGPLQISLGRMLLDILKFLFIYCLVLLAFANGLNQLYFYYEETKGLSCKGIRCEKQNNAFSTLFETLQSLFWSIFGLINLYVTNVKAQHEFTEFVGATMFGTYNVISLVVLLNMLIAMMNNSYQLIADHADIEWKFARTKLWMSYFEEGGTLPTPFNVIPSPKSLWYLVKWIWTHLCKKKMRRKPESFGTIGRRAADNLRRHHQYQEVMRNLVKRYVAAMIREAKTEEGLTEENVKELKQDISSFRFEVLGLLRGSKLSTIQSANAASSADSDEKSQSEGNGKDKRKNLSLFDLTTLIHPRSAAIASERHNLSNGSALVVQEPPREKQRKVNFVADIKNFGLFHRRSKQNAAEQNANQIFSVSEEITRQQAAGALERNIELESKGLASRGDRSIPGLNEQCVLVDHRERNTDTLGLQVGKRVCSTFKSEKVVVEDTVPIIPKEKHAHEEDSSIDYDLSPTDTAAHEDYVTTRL
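Test system: HEK293 cells stably co-expressing mouse TRPC4beta and mu-opioid receptor | Schedule: Fluo4 dye loading 45 min at room temperature, 110 s recording | Measured by: Kinetic Fluo4 calcium fluorescence, 5 s baseline at 1 Hz | Evaluation: B score of integrated ratio | Controls: Buffer (low) and maximal DAMGO (high)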
TRPC4 potent = allosterically enhances the mouse TRPC4 cation channel; HEK293 TRPC4beta/mu-opioid, DAMGO EC20, Fluo-4 Ca2+ flux; stronger effect = higher value; B-score at 10 µM; 310,000 tested, 0.42% active; AID 2227;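 active = B-score of calcium response area above 5 SD of library B-scores, with initial fluorescence ratio within 5 SD of library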;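 note: B-score of integrated fluorescence ratio over time as area under calcium response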
TRPC6 act = activators of mouse TRPC6 channel. HEK293-TRPC6 membrane potential dye fluorescence; stronger effect = higher value. B-score at 10 µM. Q61143. 310,000 tested, 0.13% active;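 active = B-score of the integrated fluorescence ratio above library mean plus 3 SD, and starting fluorescence ratio within library mean plus 5 SD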;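 note: higher score means more depolarization so channel activation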
TRPC4 inh = blocks the mouse TRPC4 cation channel; HEK293 TRPC4beta/mu-opioid, DAMGO-evoked Fluo4 calcium flux; stronger effect = lower value; B-score at 10 µM; 300,000 tested, 0.39% active;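 active = B-score over 3 SD under the library average, no early fluorescence shift, positive overall ratio signal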
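Assay system – HEK293 line stably carrying TRPC4beta and mu-opioid receptor · Doses – single dose · Detection – Fluo4 calcium-dye fluorescence, kinetic read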
TRPC6 inhibitor = mouse TRPC6 channel inhibition | Q61143 | HEK293-TRPC6, membrane potential dye, ACh-evoked depolarization; stronger effect = lower value | B-score at 10 µM | 310,000 tested, 1.1% active;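 active = B-score under library mean minus 3 SD, initial fluorescence not abnormally high, positive integrated signal ratio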;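 note: B-score derived from integrated fluorescence ratio over the kinetic read; more negative B-score means stronger inhibition of depolarization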
TRPC4 spec 2 = mouse TRPC4 off-target activity of TRPC6 inhibitors, second screen; shares compounds with TRPC6 inhibitor; HEK293 TRPC4/MOR, membrane potential dye fluorescence; channel activated by saturating DAMGO dose; inhibition, % at 10 µM; 920 tested, 42% active;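 active = compounds whose fluorescence signal differed from control wells by over 3 SD, either direction, in both duplicate plates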
TRPC4 spec = selectivity of TRPC6 inhibitors: effect on mouse TRPC4; HEK293 TRPC4/mu-opioid, membrane potential fluorescence; shares compounds with TRPC6 inhibitor; activity change, negative = inhibition, % at 10 µM; 920 tested, 61% active;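 active = rise or fall in signal beyond 3 SD of buffer-only wells in both replicate plates, either sign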;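 note: integrated kinetic ratio of fluorescence range over baseline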
HEK293 MPD ctr 2-1 = second check of TRPC6 inhibitor effects in parental HEK293 cells. shares compounds with TRPC6 inhibitor. signal change vs control, % at 10 µM. 920 tested, 31% active. parental HEK293 membrane potential dye fluorescence; maximal acetylcholine challenge after compound addition;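 active = membrane potential signal moving either way by over 3 SD of the maximum-effect control, in both duplicate plates, meaning non-specific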
HEK293 MPD ctr-1 = parental HEK293 nonspecific activity of TRPC6 inhibitors | shares compounds with TRPC6 inhibitor | parental HEK293 membrane potential dye fluorescence | membrane potential signal change, % at 10 µM | 920 tested, 60% active | AID 2780;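 active = membrane potential signal shifting up or down by more than 3 SD of buffer-only wells, on both duplicate plates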
HEK293 MPD ctr-2 = checks TRPC6 modulator effects in parental HEK293 cells. shares compounds with TRPC6 inhibitor. membrane potential dye fluorescence. membrane potential signal change, % at 10 µM. 2,400 tested, 51% active. AID 488924;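 active = membrane potential signal moves up or down beyond 5 SD from buffer-only wells, on both duplicate plates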
HEK293 MPD ctr 2-2 = second counter-screen for TRPC6 modulators: effect in parental HEK293 cells | shares compounds with TRPC6 inhibitor | membrane potential dye fluorescence; after compound, maximal acetylcholine stimulation | inhibition, % at 10 µM | 2,400 tested, 14% active | AID 488926;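 active = membrane potential signal drops by more than 5 SD from the mean control signal, in both duplicate plates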;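 note: plate controls were acetylcholine ECmax control wells for no effect and buffer only wells for full effect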
TRPC4 ctr mod = mouse TRPC4 off-target activity of TRPC6 modulators; shares compounds with TRPC6 inhibitor; HEK293 TRPC4/mu-opioid, membrane potential fluorescence; percent change from control (negative = decrease, positive = increase), % at 10 µM; 2,400 tested, 69% active; AID 488927;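 active = membrane potential signal moved up or down beyond 5 SD of buffer control wells, in both duplicate plates, actives on both sides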;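 note: plate controls were assay buffer wells for no effect and DAMGO maximal-effect wells for full effect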
TRPC4/MOR inh 2 = second selectivity test of TRPC6 modulators against mouse TRPC4. AID 488928. shares compounds with TRPC6 inhibitor. 2,400 tested, 55% active. inhibition, % at 10 µM. HEK293 TRPC4/mu-opioid, membrane potential dye fluorescence; stimulated with maximal-effect DAMGO;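 active = drop in membrane potential signal beyond 5 SD of the control wells in both duplicate plates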;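 note: TRPC4 counter screen for TRPC6 hits run under conditions tuned for TRPC6 not TRPC4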
TRPC6 inh conf = confirmation of mouse TRPC6 inhibitors; inhibition, % at 10 µM; shares compounds with TRPC6 inhibitor; 3,300 tested, 43% active; HEK293-TRPC6, membrane potential dye, ACh-evoked depolarization;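 active = fluorescence ratio falls more than 5 SD below the full-stimulation control mean, in both duplicate runs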;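 note: integrated fluorescence ratio of peak minus minimum over baseline after agonist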
TRPC6 act confirm = mouse TRPC6 activator confirmation; 2,800 tested, 11% active; shares compounds with TRPC6 inhibitor; HEK293-TRPC6 membrane potential dye fluorescence, FDSS; activation, % at 10 µM;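 active = ratio signal rise beyond 5 SD above unstimulated control wells' mean, seen in both duplicate runs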;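 note: plate controls were buffer EC0 wells for no effect and acetylcholine ECmax response for full effect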
Active calls of the source: *; i = inactive; . = no result given; + = active, no number. This is a sample that favours compounds with a hit; in the whole collection about 2.3% have one here.

SMILES	CR mimetic SO	TRPC4 agonist	TRPC4 potent	TRPC6 act	TRPC4 inh	TRPC6 inhibitor	HEK293 MPD ctr-2	HEK293 MPD ctr 2-2	TRPC4 ctr mod	TRPC4/MOR inh 2	TRPC6 inh conf	TRPC6 act confirm	others
CNC(=O)c1cc2c(=O)n3cccc(C)c3nc2n(C(C)C)c1=N	103.4	i	i	i	i	-11.6*	-209.0%*	121.0%*	-40.5%*	66.0%*	82.0%*	i
COc1ccc(N2CCc3c(C)nc4c(OC)cc(OC)cc4c32)cc1	84.2	i	i	i	i	-5.72*	-173.0%*	75.5%*	-23.5%*	56.5%*	55.0%*	i
Cc1c(Br)c(-c2n[nH]c(=S)n2Cc2ccco2)nn1C	88.6	i	i	i	i	i	.	.	.	.	.	.
COc1cccc(NC(=O)Cn2cnc3c(oc4nc5c(cc43)CCCC5)c2=O)c1	71.8	i	i	i	i	i	.	.	.	.	.	.
O=C(C1CCCO1)N1CCN(C(=S)Nc2ccccc2C(F)(F)F)CC1 (stereo not given)	91.1	i	i	i	i	i	.	.	.	.	.	.
O=C(NC1CCCN(Cc2ccccc2F)C1)c1cccc(N2CCCC2=O)c1 (stereo not given)	93.9	i	i	i	i	i	.	.	.	.	.	.
CC(C)COc1ccc(C(=O)OC2CC(C)(C)OCC2CN(C)C)cc1 (stereo not given)	101.5	i	i	13.9*	i	i	300.0%*	i	46.5%*	41.5%*	i	135.5%*
Cc1cccc(-c2nc(NCCCN3CCOCC3)c3ccccc3n2)c1	104.2	i	i	i	i	-9.56*	.	.	.	.	79.2%*	i	TRPC4 spec 2=38.5%*;TRPC4 spec=-21.2%*;HEK293 MPD ctr 2-1=i;HEK293 MPD ctr-1=-283.5%*
Cc1cccc(-n2nnnc2SCC(=O)Nc2ccc(N3CCN(C)CC3)cc2)c1	96.8	i	i	i	i	-5.68*	i	i	i	54.0%*	i	i
COc1ccc2cc3[n+](cc2c1OC)CCc1cc2c(cc1-3)OCO2	98.9	i	i	i	i	-5.15*	i	110.0%*	i	i	i	i
O=c1c(O)c(-c2cccs2)oc2ccc(Cl)cc12	73.5	i	i	76.3*	i	i	+	i	326.5%*	82.5%*	i	334.0%*
O=C1CSC2(C(=O)N3CCCc4cccc2c43)N1c1cccc(C(F)(F)F)c1 (stereo not given)	79.3	i	i	i	i	i	.	.	.	.	.	.
Cc1cc(-c2nn(-c3ccccc3F)cc2CN2CCCC(C(N)=O)C2)c(C)s1 (stereo not given)	97.5	i	i	i	i	i	.	.	.	.	.	.
CCOC(=O)N1CCC(NC(=O)CN2C(=O)CCSc3ccccc32)CC1	90.8	i	i	i	i	i	.	.	.	.	.	.
O=C(Nc1nccs1)c1ccc(NC(=O)c2ccco2)cc1	88.8	i	i	i	i	i	.	.	.	.	.	.
O=C(O)c1cc([N+](=O)[O-])cc([N+](=O)[O-])c1N1CCN(c2cccc(C(F)(F)F)c2)CC1	109.9	i	i	i	i	i	.	.	.	.	.	.
Cc1c(C)n(Cc2ccccc2)c2ncnc(NCCCN(C)C)c12	93.3	i	i	i	i	-5.96*	-101.5%*	i	-20.5%*	53.5%*	42.5%*	i
CCOC(=O)N1CCC(N2Cc3cccc(C(=O)Nc4ccc(CC)cc4)c3C2=O)CC1	118.8	i	i	i	i	-7.42*	.	.	.	.	i	i	TRPC4 spec 2=i;TRPC4 spec=i;HEK293 MPD ctr 2-1=i;HEK293 MPD ctr-1=i
COc1ccc(-n2c(-c3ccc(Br)cc3)c[n+]3c2CCC3)cc1	91.6	i	i	i	i	-7.17*	.	.	.	.	60.5%*	i	TRPC4 spec 2=76.5%*;TRPC4 spec=i;HEK293 MPD ctr 2-1=-75.0%*;HEK293 MPD ctr-1=-192.0%*
CCc1ccc(N=C2N=C(N)c3ccccc32)cc1	114.1	i	i	i	i	-7.84*	.	.	.	.	70.6%*	i	TRPC4 spec 2=27.5%*;TRPC4 spec=-21.1%*;HEK293 MPD ctr 2-1=i;HEK293 MPD ctr-1=-465.0%*
CC(=O)Nc1ccc(S(=O)(=O)NC2=C(N3CCN(Cc4ccccc4)CC3)C(=O)c3ccccc3C2=O)cc1	158.6	i	i	i	-6*	-6.56*	-224.5%*	i	-34.0%*	90.5%*	68.0%*	i
COc1ccc(OC(C)C(=O)NCC2CCCO2)cc1 (stereo not given)	106.2	i	i	i	i	i	.	.	.	.	.	.
CCOC(=O)CSc1nc2sc3c(c2c(=O)n1C1CCCCC1)CCN(C)C3	100.7	i	i	i	i	-5.59*	i	i	8.0%*	45.5%*	i	i
O=C1CSC(c2ccc(F)cc2)N1c1nc2ccccc2s1 (stereo not given)	69.8	i	i	i	i	i	.	.	.	.	.	.
CCN(CC)CCNC(=O)c1ccc(NC(=O)c2ccc3c(c2)CCC3)cc1	84.6	i	i	11.6*	i	-9.48*	217.0%*	i	29.0%*	i	69.0%*	160.0%*
